pIC50: −log10 of the molar value. Counter-ions that a name gives are not always drawn.
How the values were obtained:
[1] = tested on: K562; assay: Cytotoxicity against K562 leukemia cell line done for 72 hr at 37 degree C with compound in MTS assay; type: functional, cell-based, Homo sapiens
In short: (§1)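 Cells (2000–10000) seeded in RPMI-1640 for 24 h, then exponentially growing cells exposed to a range of concentrations (0.001–5 μM) for 72 h at 37 °C, 5% CO2. MTS (2 mg/mL) mixed with PMS (25 μM) added directly; after 3 h at 37 °C formazan absorbance read at 490 nm. IC50 taken from dose-response curves of percent growth versus untreated control.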

[2] = tested on: SW-620; assay: Cytotoxicity against SW620 colon cancer cell line done for 72 h at 37 degree C with compound in MTS assay; type: functional, cell-based, Homo sapiens; in short: as §1

Compound | pIC50 ([1]; Homo sapiens, K562, 72 h) | pIC50 ([2]; Homo sapiens, SW-620, 72 h) | pIC50 ([1]; k562) | pIC50 ([2]; sw-620)
COc1cccc2c1C(=O)c1c(O)c3c(c(O)c1C2=O)C[C@@](O)(C(C)=O)C[C@@H]3OC1CC(N)C(OC2CC(C)(OC)C(O)C(C)O2)C(C)O1 (stereo partly drawn) | 7.68 | 7.94 | – | –
COc1cccc2c1C(=O)c1c(O)c3c(c(O)c1C2=O)C[C@@](O)(C(C)=O)C[C@@H]3OC1CC(N)C(OC2CC(C)(O)C(O)C(C)O2)C(C)O1 (stereo in doubt; 3) | – | – | 7.35 | 7.66
COc1cccc2c1C(=O)c1c(O)c3c(c(O)c1C2=O)C[C@@](O)(C(C)=O)C[C@@H]3OC1CC(N)C(OC2CC(OC)C(O)C(C)O2)C(C)O1 (stereo in doubt; 2) | – | – | 7.34 | 7.41
COc1cccc2c1C(=O)c1c(O)c3c(c(O)c1C2=O)C[C@@](O)(C(C)=O)C[C@@H]3OC1CC(N)C(OC2CC(N=[N+]=[N-])C(O)C(C)O2)C(C)O1 (stereo partly drawn) | 7.50 | 7.22 | – | –
COc1cccc2c1C(=O)c1c(O)c3c(c(O)c1C2=O)C[C@@](O)(C(C)=O)C[C@@H]3OC1CC(N)C(OC2CC(O)C(O)C(CO)O2)C(C)O1 (stereo partly drawn) | 5.86 | < 6.00 | – | –
COc1cccc2c1C(=O)c1c(O)c3c(c(O)c1C2=O)C[C@@](O)(C(C)=O)C[C@@H]3OC1CC(N)C(OC2OC(C)C(O)C(O)C2O)C(C)O1 (stereo partly drawn) | < 5.40 | < 6.00 | – | –
COc1cccc2c1C(=O)c1c(O)c3c(c(O)c1C2=O)C[C@@](O)(C(C)=O)C[C@@H]3O[C@H]1C[C@H](N)[C@H](O)[C@H](C)O1 [DAUNORUBICIN HYDROCHLORIDE] | 7.81 | 8.07 | – | –
COc1cccc2c1C(=O)c1c(O)c3c(c(O)c1C2=O)C[C@@](O)(C(C)=O)C[C@@H]3OC1CC(N)C(OC2CC(OC)C(O)C(C)O2)C(C)O1 (stereo in doubt; 1) | 7.40 | – | – | 7.74
COc1cccc2c1C(=O)c1c(O)c3c(c(O)c1C2=O)C[C@@](O)(C(C)=O)C[C@@H]3OC1CC(N)C(OC2CC(C)(O)C(O)C(C)O2)C(C)O1 (stereo in doubt; 4) | – | – | 5.82 | < 6.00

From ChEMBL document CHEMBL1145165, “Syntheses and biological activities of disaccharide daunorubicins” (J Med Chem, 2005)
